# DNA FID counter – fluorescent intercalator displacement, NS3 helicase counter-screen; inhibition, % at 7.9 µM; DNA fluorescent intercalator displacement, fluorescence; 290,000 compounds, 0.17% hits; in the data active = inhibition above about 37%;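 note: 0% = vehicle and 100% = reference compound; higher means more ethidium bromide displaced from hairpin DNA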
# Apaf-1 inh – inhibitors of human Apaf-1 apoptosome | reconstituted apoptosome caspase-3 activity, DEVD-Rh110 fluorescence | inhibition, % at 20 µM | 330,000 compounds, 0.71% hits; active = inhibition of at least 40% at 20 µM;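 note: plate controls were DMSO wells for no effect and DEVD-CHO caspase inhibitor wells for full effect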
#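 System – cell-free apoptosome with Apaf-1, procaspase-3 and caspase-9 · Buffer or medium – pH 7.5 Hepes buffer with CHAPS, BSA, DTT · Also added – cytochrome c with DEVD-Rh110 · Times – 30 min compound preincubation, 50 min activation, room temperature · Technique – Rh110 fluorescence intensity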
# TMEM16A inh – mouse TMEM16A channel inhibition, primary screen | Q8BHY3 | 310,000 compounds, 1.2% hits | normalized B-score (activity score, 25-100; higher = stronger inhibition) at 10 µM | HEK293 TMEM16A/YFP iodide influx fluorescence, ionomycin;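 active = ratio plate-corrected score three or more library SD toward inhibition, starting fluorescence score within five deviations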;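 note: score derived from kinetic fluorescence span divided by baseline fluorescence per well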
# UBC13 polyUb – human UBC13 polyubiquitination inhibition; P61088; UBC13 polyubiquitin chain formation, TR-FRET; inhibition, % at 20 µM; 330,000 compounds, 0.47% hits; AID 485273; in the data active = inhibition above about 45%, passing the limit was not always enough
# TMEM16A act – mouse TMEM16A channel activation, primary screen | Q8BHY3 | HEK293 TMEM16A/YFP-H148Q/I152L, iodide quench fluorescence; hits give low values | B-score at 10 µM | 340,000 compounds, 0.3% hits | AID 623877;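 active = fluorescence-ratio B-score plate-corrected deviation score at least 3 library SD below zero, with starting fluorescence score within 5 deviations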;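 note: channel opened by trigger with iodide after compound preincubation; score built on the fluorescence ratio of max minus min over baseline; more negative score means more quench and so TMEM16A activation or potentiation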
# TMEM16A reconf – reconfirmed blocker of mouse TMEM16A calcium-activated chloride channel. shares compounds with TMEM16A inh. 2,300 compounds, 39% hits. inhibition, % at 10 µM. HEK293 TMEM16A/YFP-H148Q, iodide quench fluorescence; ionomycin added to raise cell calcium. AID 652189;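 active = mean duplicate percent inhibition, scaled so buffer wells are 0 and the reference blocker 100, over three buffer SD above buffer mean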
# HEK293 Ca mobil – calcium mobilization counter-screen hit for TMEM16A inhibitor series; shares compounds with TMEM16A inh; TMEM16A/YFP HEK293, Fluo4 calcium mobilization; calcium response (% of ionomycin), % at 10 µM; 2,300 compounds, 2% hits; AID 652231;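 active = duplicate-averaged calcium signal over 20% of the ionomycin maximum, relative to buffer baseline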;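 note: each well's signal is peak minus trough fluorescence divided by its pre-addition baseline; 0% = buffer wells and 100% = ionomycin wells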
# Parental YFP cnt – parental YFP-HEK293 iodide quench counter-screen activity; shares compounds with TMEM16A inh; ionomycin; YFP ratio F(max-min)/F0 at 10 µM; 2,300 tested, under 10 active; AID 652233;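 active = yellow fluorescent protein signal ratio exceeding the buffer control mean by over 5 SD of those controls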;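 note: ratio is mean of duplicate wells from kinetic YFP trace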
# ClC-1 rat inh – selectivity of TMEM16A inhibitors: inhibition of rat ClC-1 chloride channel. ratio percent, % at 10 µM. shares compounds with TMEM16A inh. CHO ClC-1-YFP, iodide influx fluorescence quench; iodide control reads 0, buffer control 100. 2,300 tested, under 10 active;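 active = duplicate-mean ratio percent above the mean of iodide-only control wells, which defines zero, plus 5 of their SD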;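 note: higher percent means stronger block of ClC-1 iodide influx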
# * = called active by the depositor; i = inactive; / = no result shown. Only some compounds are listed: those with a hit (about 2.4% of all), similar ones and a draw of the others.
SMILES,DNA FID counter,Apaf-1 inh,TMEM16A inh,UBC13 polyUb,TMEM16A act,TMEM16A reconf,HEK293 Ca mobil,Parental YFP cnt,ClC-1 rat inh
CC(=O)C1=C(O)C(=O)N(CCc2c[nH]c3ccccc23)C1c1ccc(C)cc1 (stereo not drawn),-43,4,i,7,i,/,/,/,/
CCOC(=O)C(C)Oc1ccc2c(CC)cc(=O)oc2c1C (stereo not drawn),-16,-8,i,0,i,/,/,/,/
COc1ccc(OCCC(=O)OCC(=O)NCc2ccc(F)cc2)cc1,-7,-14,i,-1,i,/,/,/,/
CCCc1nc(N2CCOCC2)c(C#N)c2c1CCCC2,-8,22,100*,17,i,i,i,-1.1,-10
Cc1ccccc1C1C(C#N)=C2N=C(N)c3c(sc4c3CCCCC4)N2C2=C1C(=O)CC(C)(C)C2 (stereo not drawn),-20,21,i,-1,i,i,i,-1.1,0
CC(C)n1c(-c2ccc(C(C)(C)C)cc2)n[nH]c1=S,-26,-12,100*,4,i,i,i,-1.1,-13
CC(C)(C)NS(=O)(=O)c1cc(C(=O)Nc2sccc2C#N)ccc1Cl,-12,9,i,0,i,i,i,-1,-14
Cc1cc(N2CCOCC2)cc(C)[n+]1[O-],-3,-5,25*,-3,i,i,i,-0.95,-10
Cc1cc(NC(=O)COC(=O)c2ccc(OC(F)(F)F)cc2)no1,/,-9,/,20,i,/,/,/,/
O=C(c1ccc(N2CCN(C(=O)c3ccccc3Br)CC2)cc1)c1cccc(F)c1,-41,22,100*,42,i,17%*,i,-1,-10
CC(C)C(NS(=O)(=O)c1cccc(C(F)(F)F)c1)C(=O)O (stereo not drawn),0,-17,i,9,i,/,/,/,/
COc1ccccc1NS(=O)(=O)c1cc(NC(=O)c2ccc(Cl)nc2)ccc1Cl,-8,15,25*,-5,i,26%*,i,-1.1,-16
O=C(Nc1cccc(F)c1)N(Cc1ccc(Cl)cc1)CC(O)C(F)(F)F (stereo not drawn),-9,19,100*,3,i,78%*,i,-0.89,-19
Cc1noc(C)c1CSc1nc2ccccc2nc1NS(=O)(=O)c1ccc(Cl)cc1,-18,13,100*,22,i,29%*,i,-0.72,-8
CC(C)CC1CC(=O)OC1(C)C(=O)CSc1nc2ccccc2s1 (stereo not drawn),-11,12,100*,-1,i,i,i,-1.2,-6
CC(C)(C)c1ccc(C(=O)NCCC(=O)N2CCCC2)cc1,-26,-1,i,5,i,/,/,/,/
Cc1ccc2c(c1)c1c(n2CC(O)CNC(CO)(CO)CO)CCCC1 (stereo not drawn),13,1,i,16,i,/,/,/,/
COc1ccccc1N1CCN(Cc2ccco2)CC1,4,-4,25*,7,i,i,i,-1,-4
CN(C)c1oc(-c2ccccc2Cl)nc1P(=O)(c1ccccc1)c1ccccc1,-32,30,i,3,i,/,/,/,/
COc1ccc2cc(C(N)=O)/c(=N\NC(=O)c3ccccc3)oc2c1,-28,7,i,-4,i,/,/,/,/
C[C@@H](NC(=O)c1nc[nH]c1C(=O)NC1CCN(C(=O)OC(C)(C)C)CC1)c1ccccc1,/,25,/,18,i,/,/,/,/
COc1ccc(OC)c(/C=C2/Sc3ccccc3C2=O)c1,3,13,i,-44,i,i,i,-1.1,6
CCc1nc(SCC(=O)NCCc2ccccc2)c2oc3ccccc3c2n1,-6,-1,i,-6,i,/,/,/,/
CC(C)Oc1cc(NC(=O)CS(=O)CC(=O)Nc2cccc(C(F)(F)F)c2)c(Cl)cc1Cl (stereo not drawn),-7,19,100*,8,i,i,i,-1.1,-6
COC(=O)C(c1ccccc1)C(C(=O)OC)c1ccccc1 (stereo not drawn),-4,-3,i,-1,i,/,/,/,/
SMILES,DNA FID counter,Apaf-1 inh,TMEM16A inh,UBC13 polyUb,TMEM16A act,TMEM16A reconf,HEK293 Ca mobil,Parental YFP cnt,ClC-1 rat inh
CCOc1ccc(S(=O)(=O)Nc2nc3ccccc3nc2Nc2ccc(N3CCOCC3)cc2)cc1,-15,31,i,-29,i,/,/,/,/
COc1ccc(-c2csc(Nc3ccc(C)cn3)n2)cc1OC,-17,-10,i,12,i,/,/,/,/
CCN1C(=O)/C(=C/C=C2/SCCN2C)SC1=S,4,18,i,i,i,24%*,i,-0.59,17
CN1c2ccccc2C(O)=C(C(=S)Nc2ccc(F)c(Cl)c2)S1(=O)=O,0,5,100*,-4,i,62%*,i,-1.1,-30
CC(=O)Nc1ccc(S(=O)(=O)NNC(=O)COc2ccc(Cl)cc2Cl)cc1,-4,-12,i,3,i,/,/,/,/
CC(C)Cn1c(=O)c(CCC(=O)Nc2ccc(N3CCOCC3)cc2)nc2cc(Cl)ccc21,-17,9,i,-8,i,/,/,/,/
Cc1ccc2[nH]c3c(N4CCN(Cc5ccccc5)CC4)ncnc3c2c1,8,17,100*,12,i,38%*,i,-1.1,-22
CCN(c1ccccc1)S(=O)(=O)c1cc(NC(=O)Nc2ccccc2C#N)ccc1Cl,-8,13,25*,-4,i,i,i,-1,-6
O=C(CNCc1ccccc1Cl)Nc1ccccc1N1CCCCC1,-11,21,25*,5,i,i,i,-1.1,-8
CCc1cc2c(=O)n(-c3ccc(C)cc3)cnc2s1,-8,11,i,2,i,/,/,/,/
COc1ccccc1C(=O)NCc1ccco1,-7,5,i,-4,i,/,/,/,/
CCOC(=O)Cn1nc(-c2ccc(Cl)cc2)cc1N,-3,-8,100*,-6,i,i,i,-1.4,-9
CCOC(=O)CCc1nc2ccccc2[nH]1,0,-19,i,-3,i,/,/,/,/
O=[N+]([O-])c1ccc(OCCN2CCNCC2)cc1,10,1,i,-11,i,/,/,/,/
Cc1ccc(N2CCN(S(=O)(=O)c3ccc(Cl)s3)CC2C)cc1 (stereo not drawn),-21,11,25*,8,i,i,i,-0.81,-10
COc1ccc(C(c2c[nH]c3ccccc23)c2c[nH]c3ccccc23)cc1O,-2,1,100*,11,i,32%*,i,-0.88,-1
CC(C)Oc1cc(NC(=O)CS(=O)CC(=O)N(C)C)c(Cl)cc1Cl (stereo not drawn),-6,1,i,1,i,/,/,/,/
